# Only a sample is shown.
# Apaf1 activ = activates human Apaf-1 apoptosome. O14727. Apaf-1 apoptosome caspase-3 activation, DEVD-Rh110 fluorescence; active compounds read low. activity change, negative = activation, % at 20 µM. 330,000 compounds, 0.31% hits;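 active = activity change at or below -40% at 20 µM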
#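 Material: reconstituted apoptosome of Apaf-1, cytochrome c, caspase-9, procaspase-3; times: 30 min preincubation, 50 min reaction, room temperature; measured by: fluorescence, 540 nm emission, 480 nm excitation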
# Rh110 act interf = counter-screen for Apaf-1 activators: fluorescence interference; 980 tested, under 10 active; Rh110 fluorescence interference, quenched caspase reaction, Ex480/Em540; shares compounds with Apaf1 activ; fluorescence interference (activity change), % at 20 µM, hits read low;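 active = mean activity change at or below -40% when tested at 20 µM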
# Apaf-1 act conf = confirmation of human Apaf-1 activators. shares compounds with Apaf1 activ. reconstituted apoptosome caspase-3 activity, DEVD-Rh110 fluorescence; active compounds read low. activity change, negative = activation, % at 20 µM. 980 compounds, 5% hits;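 active = mean activity change at or below -40%, meaning activation of 40% or more, at 20 µM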
# * hit, by the source's call.
SMILES,Apaf1 activ,others
CN1CCc2cc3c(c4c2C1Cc1ccccc1-4)OCO3 (stereo unspecified),91,
COCC(C)OC(=O)c1c(N)n(Cc2ccco2)c2nc3ccccc3nc12 (stereo unspecified),61,
Brc1ccc(Oc2ccc(Br)cc2Br)c(Br)c1,-139*,Rh110 act interf=12;Apaf-1 act conf=7
CCCCN1C(=N)C(CC)(CC)C(=O)NC1=O,-42*,Rh110 act interf=4;Apaf-1 act conf=8
CCCCCCCSc1cc(OC)c(CCN(C)C)cc1OC,56,
COC(=O)C(O)(c1c(C)[nH]n(-c2ccccc2)c1=O)C(F)(F)F (stereo unspecified),79,
CN(C)[C@@H]1C(=O)C(C(N)=O)=C(O)[C@@]2(O)C(=O)C3=C(O)c4c(O)cccc4[C@@](C)(O)C3[C@H](O)C12 (stereo partly specified),-2,
COCCNC(=O)c1c(NC(=O)c2ccco2)n(Cc2ccccc2)c2nc3ccccc3nc12,53,
NCCc1ccc(OCc2ccccc2)c(OCc2ccccc2)c1,46,
O=c1cc(C2CCNCC2)[nH][nH]1,58,
O=[N+]([O-])c1ccc(N2CCCNCC2)c2ncccc12,45,
COc1cc2c(cc1O)C[C@H]1NCCc3cc4c(c-2c31)OCO4,71,
CCCCOP(=O)(CN1CCOCC1)OCCCC,-278*,Rh110 act interf=2;Apaf-1 act conf=7
COCCCn1c(N)c(C(=O)OC(C)COC)c2nc3ccccc3nc21 (stereo unspecified),74,
O=C(c1ccc2nc(-c3ccco3)c(-c3ccco3)nc2c1)N1CCC2(CC1)OCCO2,56,
COCCCn1c(N)c(C(=O)Nc2ccccc2)c2nc3ccccc3nc21,51,
COC(=O)C1=C(c2ccc(OCc3ccccc3)cc2)C[C@@H]2CC[C@H]1N2C(=O)NC1CCN(Cc2ccccc2)CC1,58,
CCCCn1c(NS(=O)(=O)c2ccc(C)cc2)c(C(=O)OCC)c2nc3ccccc3nc21,90,
COc1cc2c3c(c1OC)Oc1ccc(cc1)C[C@H]1c4c(cc(OC)c(OC)c4Oc4ccc(cc4)C[C@@H]3N(C)CC2)CCN1C,45,
CC(C)OCCCNC(=O)c1c(N)n(CC2CCCO2)c2nc3ccccc3nc12 (stereo unspecified),94,
CCOC(=O)c1cc(CC)sc1/N=C/c1c(O)[nH]c(=S)[nH]c1=O,-200*,Rh110 act interf=-133*;Apaf-1 act conf=5
O=c1[nH]c2ccccc2n1CCCN1CCC(n2c(=O)[nH]c3cc(Cl)ccc32)CC1,-41*,Rh110 act interf=4;Apaf-1 act conf=4
CC[C@@H]1C(=O)OC[C@@H]1Cc1cncn1C,0,
COc1cc2c(cc1OC)-c1c3c(cc4c1[C@@H](C2)N(C)CC4)OCO3,98,
COC(=O)C1=C(c2cccc(OCc3ccccc3)c2)C[C@@H]2CC[C@H]1N2C(=O)NC1CCN(Cc2ccccc2)CC1,48,

# Compound activity from PubChem BioAssay.
